Assays:
[1] = system: Human immunodeficiency virus 1; assay: Inhibition of wild type HIV-1-IIIB strain replication in CEM-SS cells; type: functional, organism-based; conditions: Human immunodeficiency virus 1, CEM-SS
How it was run: (§1)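 Cells were infected with 100 TCID50 for 30 min and washed twice to remove unbound virus. They were then cultured 5 days with a range of compound concentrations. Virus production was quantified as particle-associated RT activity in the supernatant. IC50 was derived from a computer-generated median-effect plot of dose–effect data.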

CEM-SS [2] = assay: Cytotoxicity against wild type HIV-1-IIIB strain infected CEMSS cells.; type: functional; conditions: Homo sapiens
How it was run: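 Uninfected cells were incubated with compound for 5 days. Viability was read by MTT reduction to formazan at OD540. CC50 is the concentration that halves OD540, taken from a median-effect computer analysis.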

CEM-SS [3] = assay: The compound was tested for inhibition of nevirapine HIV-1 resistant strain; type: functional, cell-based; conditions: Homo sapiens
How it was run: (§2)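 Cells infected with 100 TCID50 virus for 30 min. Unbound virus removed by two washes, then cells cultured 5 days with a range of compound concentrations. Virus production read as particle-associated RT activity in the culture supernatant. IC50 taken from a computer-generated median effect plot of the dose–effect data.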

CEM-SS [4] = assay: Specific index of IC50 and CC50 on HIV-1 IIIB wild type; type: functional
[5] = Specific index of IC50 and CC50 on HIV-1 Nevirapine resistant strain; type: functional
[6] = target: Human immunodeficiency virus type 1 reverse transcriptase (Human immunodeficiency virus 1, UniProt Q72547); assay: Inhibition of HIV-1 reverse transcriptase (RT)
How it was run: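 Recombinant HIV-1 RT (20–50 nM) was expressed in yeast. Assays ran 10 min at 37 °C in 50 mM Tris-HCl pH 8.0 with 5 mM MgCl2, 4 mM DTT, 80 mM KCl and BSA. Template-primer was poly(C)-oligo(dG) (5:1, 0.48 A260/mL), with 2 μM dGTP plus [3H]dGTP. Product was precipitated with cold TCA/pyrophosphate, filtered and scintillation counted. Compounds were in DMSO, with matched DMSO controls.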

CEM-SS [7] = assay: The compound was tested for inhibition of Nevirapine resistant HIV-1 (N119) cells; type: functional, cell-based; conditions: Homo sapiens; how it was run: as §2
CEM-SS [8] = assay: The compound was tested for cytotoxicity against nevirapine HIV-1 resistant strain infected CEMSS cells; type: functional; conditions: Homo sapiens
CEM-SS [9] = assay: The compound was tested for inhibition of wild type HIV-1-IIIB strain; type: functional, cell-based; conditions: Homo sapiens; how it was run: as §1

## Cc1cnc(O)c([N+](=O)[O-])c1Sc1nc2ccccc2s1
[1]
  IC50: 14.5 µM
CEM-SS [2]
  CC50: 13.5 µM

## CCc1c(C)nc(O)c([N+](=O)[O-])c1Sc1cc(C)cc(C)c1
CEM-SS [3]
  IC50: 0.26 µM
[1]
  IC50: ~0.006 µM
CEM-SS [2]
  CC50: > 10 µM
CEM-SS [4]
  Specific index: >1666
[5]
  Specific index: > 38

## Cc1cc(C)cc(Sc2c([N+](=O)[O-])c(O)nc3ccccc23)c1
CEM-SS [3]
  IC50: > 10 µM
[1]
  IC50: 3.8 µM
CEM-SS [2]
  CC50: > 100 µM
CEM-SS [4]
  Specific index: >26

## CCc1c(Sc2cc(C)cc(C)c2)cc(O)nc1C
[6]
  IC50: 0.4 µM
[1]
  IC50: 0.5 µM
CEM-SS [2]
  CC50: > 10 µM
CEM-SS [4]
  Specific index: >20

## Cc1cnc(O)c([N+](=O)[O-])c1Sc1nccn1C
[1]
  IC50: 56 µM
CEM-SS [2]
  CC50: 68.5 µM
CEM-SS [4]
  Specific index: >1

## Cc1cc(C)cc(Sc2c(C)cnc(O)c2NC(=O)Cc2ccccc2)c1
[1]
  IC50: > 10 µM
CEM-SS [2]
  CC50: > 10 µM

## CCOC(=O)Nc1c(O)ncc(C)c1Sc1cc(C)cc(C)c1
[1]
  IC50: 7.5 µM
CEM-SS [2]
  CC50: > 100 µM
CEM-SS [4]
  Specific index: >13

## CCC(=O)Nc1c(O)ncc(C)c1Sc1cc(C)cc(C)c1
[6]
  IC50: > 4 µM
[1]
  IC50: 41.4 µM
CEM-SS [2]
  CC50: > 100 µM
CEM-SS [4]
  Specific index: >2

## Cc1c(Sc2ccccc2)n(COCc2ccccc2)c(=O)[nH]c1=O
[6]
  IC50: 0.4 µM

## Cc1cc(C)cc(Sc2c(C)cnc(O)c2[N+](=O)[O-])c1
[6]
  IC50: > 10 µM
CEM-SS [7]
  IC50: > 10 µM
[1]
  IC50: 0.12 µM
CEM-SS [2]
  CC50: > 10 µM
CEM-SS [4]
  Specific index: >83

## Cc1cc(C)nc(Sc2c(C)cnc(O)c2[N+](=O)[O-])n1
[1]
  IC50: 17.5 µM
CEM-SS [2]
  CC50: 19.5 µM
CEM-SS [4]
  Specific index: >1

## CCc1c(C)nc(O)c(NC(C)=O)c1Sc1cc(C)cc(C)c1
CEM-SS [3]
  IC50: 4.3 µM
[1]
  IC50: 0.05 µM
CEM-SS [2]
  CC50: 80 µM
CEM-SS [4]
  Specific index: 1600
[5]
  Specific index: > 23
CEM-SS [8]
  CC50: > 100 µM

## CCc1c(C)nc(O)c(N)c1Sc1cc(C)cc(C)c1
[6]
  IC50: 0.015 µM
CEM-SS [3]
  IC50: 2.1 µM
[1]
  IC50: 0.014 µM
CEM-SS [2]
  CC50: > 10 µM
CEM-SS [4]
  Specific index: >714
[5]
  Specific index: > 4

## Cc1cccc(Sc2c(C)cnc(O)c2N)c1
CEM-SS [3]
  IC50: 41.5 µM
[1]
  IC50: 1.4 µM
CEM-SS [2]
  CC50: 78 µM
CEM-SS [4]
  Specific index: >55
[5]
  Specific index: > 1
CEM-SS [8]
  CC50: 78 µM

## CC(C)=CCN1Cc2cc(Cl)cc3[nH]c(=S)n(c23)C[C@@H]1C
[1]
  IC50: > 10 µM
CEM-SS [2]
  CC50: > 10 µM

## Cc1cc(C)cc(Nc2c(C)cnc(O)c2[N+](=O)[O-])c1
[1]
  IC50: 45 µM
CEM-SS [2]
  CC50: > 100 µM
CEM-SS [4]
  Specific index: >2

## Cc1cc(O)nc(Sc2c(C)cnc(O)c2[N+](=O)[O-])n1
[1]
  IC50: > 100 µM
CEM-SS [2]
  CC50: > 100 µM

## Cc1cnc(O)c([N+](=O)[O-])c1Sc1ccccc1
[1]
  IC50: > 10 µM
CEM-SS [2]
  CC50: > 10 µM

## CCOC(=O)c1c(O)nc(C)c(CC)c1Sc1cc(C)cc(C)c1
CEM-SS [3]
  IC50: 2.2 µM
[1]
  IC50: 0.003 µM
CEM-SS [2]
  CC50: > 10 µM
CEM-SS [4]
  Specific index: >3333
[5]
  Specific index: > 4.5

## Cc1cccc(Sc2c(C)cnc(O)c2[N+](=O)[O-])c1
[6]
  IC50: > 10 µM
CEM-SS [2]
  CC50: > 10 µM

## Cc1c(Sc2ccccc2)n(COCCO)c(=O)[nH]c1=O [HEPT]
[6]
  IC50: > 6 µM

## CCc1cnc(O)c([N+](=O)[O-])c1Sc1cc(C)cc(C)c1
CEM-SS [3]
  IC50: 6.7 µM
[1]
  IC50: ~0.09 µM
CEM-SS [2]
  CC50: > 10 µM
CEM-SS [4]
  Specific index: >111
[5]
  Specific index: > 1

## Cc1cc(C)cc(Sc2c(C)cnc(O)c2NC=O)c1
[1]
  IC50: 6.6 µM
CEM-SS [2]
  CC50: > 100 µM
CEM-SS [4]
  Specific index: >15

## CCCCCCC(=O)Nc1c(O)ncc(C)c1Sc1cc(C)cc(C)c1
CEM-SS [9]
  IC50: > 10 µM
CEM-SS [2]
  CC50: > 10 µM

## Cc1cc(C)cc(Sc2c(N)c(O)nc3ccccc23)c1
CEM-SS [3]
  IC50: 6.6 µM
[1]
  IC50: 0.25 µM
CEM-SS [2]
  CC50: > 9 µM
CEM-SS [4]
  Specific index: >36
[5]
  Specific index: > 1.5
CEM-SS [8]
  CC50: 8.2 µM

## CCc1cnc(O)c(N)c1Sc1cc(C)cc(C)c1
CEM-SS [3]
  IC50: 6.7 µM
[1]
  IC50: 0.01 µM
CEM-SS [2]
  CC50: > 10 µM
CEM-SS [4]
  Specific index: >1000
[5]
  Specific index: > 1

## Cc1cnc(O)c([N+](=O)[O-])c1SC1=NCCS1
[1]
  IC50: 17 µM
CEM-SS [2]
  CC50: 21.5 µM
CEM-SS [4]
  Specific index: >1

## Cc1cc(C)cc(Sc2c(C)cnc(O)c2N)c1
[6]
  IC50: 0.1 µM
CEM-SS [3]
  IC50: > 10 µM
[1]
  IC50: 0.01 µM
CEM-SS [2]
  CC50: > 10 µM
CEM-SS [4]
  Specific index: >1000

## CC(=O)Nc1c(O)ncc(C)c1Sc1cc(C)cc(C)c1
[6]
  IC50: > 4 µM
CEM-SS [3]
  IC50: > 100 µM
[1]
  IC50: 0.067 µM
CEM-SS [2]
  CC50: > 100 µM
CEM-SS [4]
  Specific index: >1492

## Cc1cnc(O)c(N)c1Sc1nc2ccccc2o1
[1]
  IC50: 8 µM
CEM-SS [2]
  CC50: 7.5 µM

## Cc1cnc(O)c([N+](=O)[O-])c1Sc1ccccn1
[1]
  IC50: 18 µM
CEM-SS [2]
  CC50: 28.5 µM
CEM-SS [4]
  Specific index: >1

## CCOC(=O)c1c(Sc2cc(C)cc(C)c2)c(CC)c(C)[nH]c1=O
[6]
  IC50: 0.6 µM

## CCc1c(C)[nH]c(=O)c([N+](=O)[O-])c1Sc1cc(C)cc(C)c1
[6]
  IC50: 0.03 µM

## Cc1cn([C@H]2C[C@H](N=[N+]=[N-])[C@@H](CO)O2)c(=O)[nH]c1=O [ZIDOVUDINE]
CEM-SS [2]
  CC50: > 100 µM

## Cc1cccc(Sc2c(C)c[nH]c(=O)c2N)c1
[6]
  IC50: > 4 µM

## Cc1cnc(O)c([N+](=O)[O-])c1Sc1nc2ccccc2[nH]1
[1]
  IC50: 43.5 µM
CEM-SS [2]
  CC50: 54.5 µM
CEM-SS [4]
  Specific index: >1

## Cc1cnc(O)c([N+](=O)[O-])c1Sc1nc2ccccc2o1
[1]
  IC50: 5.5 µM
CEM-SS [2]
  CC50: 16 µM
CEM-SS [4]
  Specific index: >2
